# Screens deposited in PubChem BioAssay by several laboratories.
# This is one part of a sample in which hits are shown more often than they occur.
# Calb biofilm kill = mixtures killing C. albicans biofilm; C. albicans biofilm persisters + clotrimazole, fluorescence viability; primary screen in compound mixtures of four per well; AID 1242; inhibition, % at 7.6 µM; 120,000 tested, 0.02% active;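 active = inhibition above 30.3% in the primary screen of four-compound pools, then above 30% when the compound was retested; inconclusive = passed the primary limit but could not be retested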;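 note: compounds exposed to preformed 24 h biofilms for 48 h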
#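 Incubation: 24 h biofilm formation, then 48 h compound exposure, 37 °C | Material: C. albicans biofilms | Buffer or medium: RPMI/MOPS medium, pH 7.0 | Measured by: 2-h Alamar Blue fluorescence, 535/590 nm excitation/emission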
# Pf gamet viab = kills late stage P. falciparum gametocytes; inhibition, % at 10.9 µM; 150,000 tested, 0.065% active; P. falciparum stage V gametocytes, ATP luminescence, 24 h;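 active = inhibition above the mean plus 3 SD of compounds within the control limits, set per campaign, cut at about 38% in these data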
# ROMK mod = human ROMK K+ channel modulation, primary screen | P48048 | Tet-inducible ROMK, thallium flux fluorescence; actives lie on both sides | B-score at 10 µM | 130,000 tested, 2% active;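 active = signal ratio slope over the read window, or its plate-corrected B-score, at least 3 SD from the plate mean, either direction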;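 note: B-score of the F/F0 ratio slope over 7 to 12 s after thallium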
# Target sequence (P48048 whole entry, looked up): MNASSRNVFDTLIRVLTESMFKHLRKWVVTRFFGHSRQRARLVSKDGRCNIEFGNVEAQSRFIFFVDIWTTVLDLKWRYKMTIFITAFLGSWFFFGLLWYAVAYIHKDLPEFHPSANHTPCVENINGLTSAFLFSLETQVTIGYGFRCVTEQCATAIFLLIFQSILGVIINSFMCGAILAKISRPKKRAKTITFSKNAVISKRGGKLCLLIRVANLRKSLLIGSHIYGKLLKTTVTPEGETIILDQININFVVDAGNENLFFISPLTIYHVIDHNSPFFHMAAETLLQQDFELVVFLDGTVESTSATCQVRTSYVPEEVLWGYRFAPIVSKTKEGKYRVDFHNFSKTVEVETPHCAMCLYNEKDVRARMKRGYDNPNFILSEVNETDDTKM
# ROMK hit retest = confirmation of human ROMK potassium channel modulators. shares compounds with ROMK mod. normalized thallium flux (F/F0 slope) at 10 µM. ROMK thallium flux, fluorescence ratio; stronger effect = lower value. 3,000 tested, 54% active;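 active = Flux at 10 µM at least 3 SD below or above vehicle control mean in one or both replicates; inconclusive = no clear call, values can overlap the other calls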
# Numbers stand for hits; - = inactive; ? = inconclusive; . = not tested or not shown.
SMILES,Calb biofilm kill,Pf gamet viab,ROMK mod,ROMK hit retest
CCCC1CCC(c2ccc(OCC)cc2)=CC1=O (stereo not drawn),.,-,.,.
CCOC(=O)c1sc(NC(=O)CCCn2nc([N+](=O)[O-])cc2C)c(C(=O)OCC)c1C,-,-,-,.
CC(=O)/C(=C/c1ccccc1)C(=O)Nc1ccccc1C,-,-,-3.6,0.048
Cc1c(NC(=O)CSc2ncccn2)c(=O)n(-c2ccccc2)n1C,-,-,-,.
O=C(NCc1nc2ccccc2[nH]1)C1=C[C@@H](C2CCCCC2)C[C@@H](OCCCCO)O1,-,-,.,.
CC(C)c1ccc(NC(=O)C(c2ccccc2)N2CC(=O)Nc3ccccc32)cc1 (stereo not drawn),-,.,1.9,-
CCCOc1cc(C)c(S(=O)(=O)NC2CC(C)(C)NC(C)(C)C2)cc1C,-,-,-4.4,0.062
Cc1ccc(-c2csc(/C(C#N)=C(\O)CCl)n2)cc1,-,-,-3.3,?
Cc1nn(CC(=O)Nc2ccc(Cl)c(S(=O)(=O)N(C)C)c2)c(C)c1[N+](=O)[O-],-,.,.,.
O=C(/C=C/c1ccc2c(c1)OCO2)Nc1ccc(Cl)cn1,-,-,-,.
CCN(CC)CCNC(=O)c1ccc(NC(=O)c2ccc(F)cc2)cc1,-,-,-,.
CC12CCC(c3n[nH]c(=S)nc31)C2(C)C (stereo not drawn),-,-,-,.
Cc1c(C(=O)N2CCCCC2)sc(NC(=O)C23CC4CC(CC(C4)C2)C3)c1C#N,.,.,-,.
CCOC(=O)c1ccc(Oc2ccc(C(F)(F)F)cn2)cc1,-,-,-,.
COc1ccc(NC(=O)c2c(N)no[n+]2[O-])cc1,-,.,-,.
Cc1oc(-c2ccccc2F)nc1CN1CCC(C(=O)NCc2ccco2)CC1,.,-,-,.
CN(C)C(=O)Cn1c(SCC(=O)NCc2ccc3c(c2)OCO3)nc2ccccc21,-,-,.,.
COc1ccccc1N1CCN(C2CCN(C3CCC(c4ccccc4)CC3)CC2)CC1 (stereo not drawn),-,.,-3.1,0.061
CCS(=O)(=O)N1CCCC(C(=O)NCC2CCCO2)C1 (stereo not drawn),.,.,-,.
COc1ccc(S(=O)(=O)N2CN3CCN(C3)C2)cc1,.,-,.,.
CC(C)c1cc(=O)oc2c3c4c(cc12)CCCN4CCC3,.,.,.,0.054
CC(C(=O)NC1CCCC1)N1CCN(Cc2ccccc2)CC1 (stereo not drawn),-,-,-,.
Cc1cc(Cl)ccc1NNC(=O)CCc1ccccc1,-,-,.,.
CCCc1nc(SCC(=O)c2ccc(F)cc2)c2ccccc2n1,-,-,-,.
Cc1cc(=O)oc2c3c4c(cc12)OCCN4CCC3,-,.,.,.
SMILES,Calb biofilm kill,Pf gamet viab,ROMK mod,ROMK hit retest
COc1cc2ncnc(NCc3ccccc3Cl)c2cc1OC,-,-,-,.
Cc1ccc(-c2csc3nc[nH]c(=S)c23)cc1C,-,-,.,.
Clc1cc2nc[nH]c2cc1Cl,-,-,-,.
O=C(COC(=O)Cc1ccsc1)Nc1ccc(Cl)c(S(=O)(=O)N2CCOCC2)c1,-,-,.,.
NC(=O)CC(NC(=O)c1ccccc1)c1ccc(NC2CCCC2)c([N+](=O)[O-])c1 (stereo not drawn),-,-,.,.
O=C1CCC2S/C(=C/Nc3ccc(C(F)(F)F)cc3)C(=O)N12 (stereo not drawn),-,-,-,.
COc1ccc(/C=C/C(=O)c2cc(Br)ccc2O)cc1OC,-,-,-,.
CN1C[C@@H]2C[C@@H](C3=Cc4cc(Cl)ccc4OC3)N3CCC[C@@]23C1=O,-,-,-,.
COc1cc(/C=C2/C(=O)NN(c3cccc(F)c3)C2=O)ccc1OC(=O)c1ccco1,-,-,-,.
O=C1ON=C(c2ccccc2)/C1=C/c1ccc(OS(=O)(=O)c2ccccc2)cc1,-,-,.,.
N/C(=N\OC(=O)c1ccc(Cl)cc1Cl)c1ccncc1,-,-,.,.
CC(NCC(O)COCc1ccc(Cl)cc1)c1ccccc1 (stereo not drawn),-,-,-2,0.049
O=C(NCCN1CCOCC1)c1cc2cc(Cl)cc(Cl)c2oc1=O,.,.,-,.
CCc1sc(C(=O)Nc2ccccc2N2CCOCC2)cc1C,-,-,-2.6,0.064
CC1(C)N=C(N)N=C(N)N1c1ccc(OCCCOc2ccccc2)c(Cl)c1,-,.,-3.1,0.06
Cc1ccc2c(c1)N(C(C)C(=O)NCc1ccc3c(c1)OCO3)C(=O)CO2 (stereo not drawn),-,-,.,.
CC(=O)c1cc(-c2ccc(F)cc2)n(CCC(=O)Nc2cccnc2)c1C,-,-,-,.
Oc1ccc(/C=N/NC(=S)N/N=C/c2ccc(O)cc2)cc1,-,-,3.3,-
Cc1cc(C)n(-c2nc(Nc3ccccc3C(F)(F)F)nc(-n3nc(C)cc3C)n2)n1,-,-,.,?
CC1=Nc2ccccc2N=C(NC(=O)CN2CCN(c3ccccc3)CC2)C1c1ccccc1 (stereo not drawn),-,-,3.2,-
Cc1ccc(C)c(C2=NNC(=O)CC2)c1,.,-,.,.
O=C(Nc1nnc(-c2ccccc2Cl)s1)C1CCN(S(=O)(=O)c2ccc(Cl)cc2)CC1,-,-,.,.
CCOC(=O)N1CCN(S(=O)(=O)c2ccc(C)c(C)c2)CC1,.,-,-,.
